Calls of active or inactive are those of the source. The rule behind the calls is not given here.
What was measured:
Type in all cases: cell-based
[1] = biological target: T1, Oxysterols receptor LXR-beta (Homo sapiens) (UniProt P55055); test: Antagonist activity at human full length LXRbeta expressed in […] cells co-expressing human pSG5/RXRalpha assessed as inhibition of GW3965-induced receptor activation at 10 uM after 18 hrs by luciferase reporter gene assay
T1 sequence (whole entry): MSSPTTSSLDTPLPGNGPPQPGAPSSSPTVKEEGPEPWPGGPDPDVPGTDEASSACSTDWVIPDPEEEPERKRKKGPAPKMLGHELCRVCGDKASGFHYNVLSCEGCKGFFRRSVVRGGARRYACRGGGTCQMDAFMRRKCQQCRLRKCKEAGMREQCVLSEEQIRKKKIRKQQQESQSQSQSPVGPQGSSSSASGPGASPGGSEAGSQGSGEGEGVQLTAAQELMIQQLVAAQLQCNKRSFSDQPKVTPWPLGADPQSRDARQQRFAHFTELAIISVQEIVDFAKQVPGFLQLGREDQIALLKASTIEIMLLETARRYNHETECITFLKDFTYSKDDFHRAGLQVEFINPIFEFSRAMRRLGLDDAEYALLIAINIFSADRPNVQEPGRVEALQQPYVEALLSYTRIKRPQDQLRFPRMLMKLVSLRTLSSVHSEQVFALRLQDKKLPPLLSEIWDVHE
Method in brief: (§1)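 Antagonist mode in BHK21 cells co-transfected with an RXR plasmid, a full-length human LXRα or LXRβ vector and the pGL3/LRELuc luciferase reporter. Steroids at 10 µM were co-administered with the synthetic agonist GW3965. Luciferase output is given as % of the GW3965 1 µM response. Means ± S.E., n=3 independent experiments; Dunnett's test after one-way ANOVA.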

[2] = biological target: T1, Oxysterols receptor LXR-beta (Homo sapiens); test: Agonist activity at human full length LXRbeta expressed in […] cells co-expressing human pSG5/RXRalpha at 10 uM after 18 hrs by luciferase reporter gene assay relative to GW3965
Method in brief: (§2)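 BHK21 cells co-transfected with an RXR plasmid, a full-length human LXRα or LXRβ expression vector and the pGL3/LRELuc reporter. Steroids were added alone at 10 µM and luciferase activity was read. Activity is expressed as % induction relative to GW3965 1 µM (100%). Means ± S.E. of 3 independent experiments; one-way ANOVA with Dunnett's test versus the no-steroid control.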

[3] = biological target: T2, Oxysterols receptor LXR-alpha (Homo sapiens) (UniProt Q13133); test: Agonist activity at human full length LXRalpha expressed in […] cells co-expressing human pSG5/RXRalpha at 10 uM after 18 hrs by luciferase reporter gene assay relative to GW3965; method in brief: as §2
T2 sequence (whole entry): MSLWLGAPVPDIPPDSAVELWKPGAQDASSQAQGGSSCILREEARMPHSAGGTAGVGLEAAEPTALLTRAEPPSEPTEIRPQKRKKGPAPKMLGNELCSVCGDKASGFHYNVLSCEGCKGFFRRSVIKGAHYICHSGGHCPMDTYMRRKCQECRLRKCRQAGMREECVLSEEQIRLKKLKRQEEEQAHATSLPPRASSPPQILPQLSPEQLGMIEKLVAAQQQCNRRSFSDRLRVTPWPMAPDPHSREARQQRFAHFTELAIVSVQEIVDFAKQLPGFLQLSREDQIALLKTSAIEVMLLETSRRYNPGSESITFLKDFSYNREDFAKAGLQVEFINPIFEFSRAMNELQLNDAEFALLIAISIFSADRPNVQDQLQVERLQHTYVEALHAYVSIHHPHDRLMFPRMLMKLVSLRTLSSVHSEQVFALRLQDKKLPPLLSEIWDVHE

[4] = biological target: T2, Oxysterols receptor LXR-alpha (Homo sapiens); test: Antagonist activity at human full length LXRalpha expressed in […] cells co-expressing human pSG5/RXRalpha assessed as inhibition of GW3965-induced receptor activation at 10 uM after 18 hrs by luciferase reporter gene assay; method in brief: as §1

C[C@H](CCC(=O)N(C)C)[C@H]1CC[C@H]2[C@@H]3CC=C4C[C@@H](O)CC[C@]4(C)[C@H]3CC[C@]12C
inhibition [1]: Active | Activity [2]: Active | Activity [3]: Active | inhibition [4]: Active

C[C@H](CCC(=O)N(C)C)[C@H]1CC[C@H]2[C@@H]3C[C@H](O)[C@@H]4C[C@H](O)CC[C@]4(C)[C@H]3CC[C@]12C
inhibition [1]: Active | Activity [2]: Active | inhibition [4]: Active

C[C@H](CCC(=O)N(C)C)[C@H]1CC[C@H]2[C@@H]3CC[C@H]4C[C@@H](O)[C@@H]5C[C@]4(CO5)[C@H]3CC[C@]12C
inhibition [1]: Active | Activity [2]: inactive | Activity [3]: inactive | inhibition [4]: Active

C[C@H](CCC(=O)N(C)C)[C@H]1CC[C@H]2[C@@H]3CC[C@H]4C[C@H](O)[C@@H]5C[C@]4(CO5)[C@H]3CC[C@]12C
inhibition [1]: Active | Activity [2]: inactive | Activity [3]: inactive | inhibition [4]: Active

C[C@H](CCC(=O)N(C)C)[C@H]1CC[C@H]2[C@@H]3CC[C@@H]4C[C@H](O)CC[C@]4(C)[C@H]3CC[C@]12C
Activity [2]: inactive | Activity [3]: Active

C[C@H](CCC(=O)N(C)C)[C@H]1CC[C@H]2[C@@H]3C[C@@H]4OC[C@@]5(CC[C@@H](O)C=C45)[C@H]3CC[C@]12C
inhibition [1]: inactive | Activity [3]: Active
